Results taken from ChEMBL document CHEMBL4346653, “A2B Adenosine Receptor Antagonists with Picomolar Potency” (J Med Chem, 2019).
pKi: −log10 of the molar value. Values after ≈ are worked out from the molar mass of the structure shown.

Key:
Adenosine receptor A1 [1] = molecular target: T1, Adenosine receptor A1 (Mus musculus, UniProt Q60612); test: Displacement of [3H]DPCPX from recombinant mouse A1 adenosine receptor expressed in CHO cell membranes measured after 60 mins by liquid scintillation counting method
T1 sequence (Q60612 whole entry): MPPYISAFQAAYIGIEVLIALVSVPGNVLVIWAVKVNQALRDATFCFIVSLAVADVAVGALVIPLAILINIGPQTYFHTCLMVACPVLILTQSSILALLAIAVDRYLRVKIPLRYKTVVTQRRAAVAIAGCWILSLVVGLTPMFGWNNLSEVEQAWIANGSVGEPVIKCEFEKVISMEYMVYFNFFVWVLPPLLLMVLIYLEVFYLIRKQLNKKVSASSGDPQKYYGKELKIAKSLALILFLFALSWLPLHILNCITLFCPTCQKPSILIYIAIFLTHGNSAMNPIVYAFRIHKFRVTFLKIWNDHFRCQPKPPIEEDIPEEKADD

Adenosine receptor A3 [2] = molecular target: T2, Adenosine receptor A3 (Rattus norvegicus, UniProt P28647); test: Binding affinity to rat A3 adenosine receptor
T2 sequence (P28647 whole entry): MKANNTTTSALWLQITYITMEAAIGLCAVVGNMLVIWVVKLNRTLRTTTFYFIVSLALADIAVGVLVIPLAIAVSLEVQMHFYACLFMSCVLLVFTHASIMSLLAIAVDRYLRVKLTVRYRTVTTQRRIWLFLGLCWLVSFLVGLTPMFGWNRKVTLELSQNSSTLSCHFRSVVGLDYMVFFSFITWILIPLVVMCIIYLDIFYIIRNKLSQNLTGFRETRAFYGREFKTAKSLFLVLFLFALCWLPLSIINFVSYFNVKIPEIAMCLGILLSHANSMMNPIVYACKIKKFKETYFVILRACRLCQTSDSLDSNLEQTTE

Adenosine receptor A2b [3] = molecular target: T3, Adenosine receptor A2b (Mus musculus, UniProt Q60614); test: Displacement of [3H]PSB-603 from recombinant mouse A2B adenosine receptor expressed in CHO cell membranes measured after 75 mins by liquid scintillation counting method
T3 sequence (Q60614 whole entry): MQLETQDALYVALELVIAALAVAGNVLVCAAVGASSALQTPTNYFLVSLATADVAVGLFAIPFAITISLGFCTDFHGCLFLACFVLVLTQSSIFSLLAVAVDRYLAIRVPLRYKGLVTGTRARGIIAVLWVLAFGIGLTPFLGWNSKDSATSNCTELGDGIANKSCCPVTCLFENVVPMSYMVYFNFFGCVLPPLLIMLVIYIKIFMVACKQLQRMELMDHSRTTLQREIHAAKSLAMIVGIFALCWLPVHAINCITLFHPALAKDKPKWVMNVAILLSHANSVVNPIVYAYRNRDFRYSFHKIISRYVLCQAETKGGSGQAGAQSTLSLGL

Adenosine receptor A2a [4] = molecular target: Adenosine receptor A2a (Mus musculus, UniProt Q60613); test: Displacement of [3H]MSX-2 from recombinant mouse A2A adenosine receptor expressed in CHO cell membranes measured after 60 mins by liquid scintillation counting method
Adenosine receptor A2a (Mus musculus, UniProt Q60613), sequence (Q60613 whole entry): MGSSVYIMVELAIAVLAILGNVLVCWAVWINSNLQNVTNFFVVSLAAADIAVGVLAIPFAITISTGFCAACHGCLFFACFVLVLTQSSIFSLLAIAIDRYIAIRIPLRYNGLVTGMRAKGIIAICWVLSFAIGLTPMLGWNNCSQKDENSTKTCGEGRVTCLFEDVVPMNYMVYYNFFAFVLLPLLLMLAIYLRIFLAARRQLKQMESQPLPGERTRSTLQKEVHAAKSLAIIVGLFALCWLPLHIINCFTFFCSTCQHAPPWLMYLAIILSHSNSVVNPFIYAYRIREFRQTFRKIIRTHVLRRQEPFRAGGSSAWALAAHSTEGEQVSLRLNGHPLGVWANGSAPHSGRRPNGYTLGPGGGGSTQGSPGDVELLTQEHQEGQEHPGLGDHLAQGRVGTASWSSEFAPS

Adenosine receptor A3 [5] = molecular target: T4, Adenosine receptor A3 (Mus musculus, UniProt Q61618); test: Displacement of [3H]NECA from recombinant mouse A3 adenosine receptor expressed in CHO cell membranes measured after 180 mins by liquid scintillation counting method
T4 sequence (Q61618 whole entry): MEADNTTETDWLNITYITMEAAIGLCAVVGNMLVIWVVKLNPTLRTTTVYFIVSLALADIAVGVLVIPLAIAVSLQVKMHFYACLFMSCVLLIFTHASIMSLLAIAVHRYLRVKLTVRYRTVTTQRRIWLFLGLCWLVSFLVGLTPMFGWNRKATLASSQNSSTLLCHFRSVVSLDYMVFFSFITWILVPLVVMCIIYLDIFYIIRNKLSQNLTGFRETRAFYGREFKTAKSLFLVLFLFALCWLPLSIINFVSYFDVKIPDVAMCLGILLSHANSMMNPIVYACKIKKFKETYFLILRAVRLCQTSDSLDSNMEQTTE

Adenosine receptor A2a [6] = molecular target: Adenosine receptor A2a (Homo sapiens, UniProt P29274); test: Displacement of [3H]MSX-2 from recombinant human A2A adenosine receptor expressed in CHO cell membranes measured after 60 mins by liquid scintillation counting method
Adenosine receptor A2a (Homo sapiens, UniProt P29274), sequence (P29274 whole entry): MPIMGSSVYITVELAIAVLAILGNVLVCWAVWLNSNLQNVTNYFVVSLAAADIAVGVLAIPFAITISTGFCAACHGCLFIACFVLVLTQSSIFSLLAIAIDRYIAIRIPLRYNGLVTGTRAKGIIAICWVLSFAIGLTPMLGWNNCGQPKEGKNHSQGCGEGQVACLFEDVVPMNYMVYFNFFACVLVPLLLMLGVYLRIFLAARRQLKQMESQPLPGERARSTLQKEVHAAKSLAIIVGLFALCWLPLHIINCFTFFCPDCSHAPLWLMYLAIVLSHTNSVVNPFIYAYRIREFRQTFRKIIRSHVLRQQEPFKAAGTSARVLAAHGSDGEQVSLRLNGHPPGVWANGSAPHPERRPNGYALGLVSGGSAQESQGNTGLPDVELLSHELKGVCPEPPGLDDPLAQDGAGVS
Summary of the method: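 Human A2A receptor binding against [3H]MSX-2, n = 3. Ki values (± SEM, nM) come from concentration-inhibition curves. Some Ki values are marked as derived from an extrapolated curve.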

Adenosine receptor A2b [7] = molecular target: T5, Adenosine receptor A2b (Rattus norvegicus, UniProt P29276); test: Displacement of [3H]PSB-603 from recombinant rat A2B adenosine receptor expressed in CHO cell membranes measured after 75 mins by liquid scintillation counting method
T5 sequence (P29276 whole entry): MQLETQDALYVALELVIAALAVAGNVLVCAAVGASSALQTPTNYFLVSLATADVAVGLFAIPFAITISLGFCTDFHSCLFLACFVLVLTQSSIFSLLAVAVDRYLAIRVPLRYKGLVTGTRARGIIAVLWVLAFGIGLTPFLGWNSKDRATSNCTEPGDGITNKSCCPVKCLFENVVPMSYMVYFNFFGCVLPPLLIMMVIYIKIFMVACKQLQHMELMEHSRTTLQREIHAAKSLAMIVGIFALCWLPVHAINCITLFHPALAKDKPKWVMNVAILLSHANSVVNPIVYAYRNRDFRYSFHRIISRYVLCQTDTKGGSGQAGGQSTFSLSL

Adenosine receptor A1 [8] = molecular target: T1, Adenosine receptor A1; test: Displacement of [3H]CCPA from recombinant mouse A1 adenosine receptor expressed in CHO cell membranes measured after 60 mins by liquid scintillation counting method
[9] = Semi-thermodynamic solubility of the compound at 200 uM after 24 hrs by LC/MS-based shake-flask method; format: physicochemical; conditions: read-out: Therm_solubility

## CCCn1c(=O)[nH]c2nc(-c3ccc(S(=O)(=O)O)cc3)[nH]c2c1=O
Adenosine receptor A1 [1]
  pKi: 6.23
Adenosine receptor A3 [2]
  pKi: < 5.00
Adenosine receptor A2b [3]
  pKi: 5.71
Adenosine receptor A2a [4]
  pKi: < 5.00
Adenosine receptor A3 [5]
  pKi: < 5.00
Adenosine receptor A2a [6]
  pKi: 5.42
Adenosine receptor A2b [7]
  pKi: 5.50

## CCCn1c(=O)c2[nH]c(-c3ccc(OCC(=O)Nc4ccc(C#N)cc4)cc3)nc2n(CCC)c1=O
Adenosine receptor A3 [2]
  pKi: < 5.00
Adenosine receptor A2b [3]
  pKi: 8.51
Adenosine receptor A2a [4]
  pKi: < 5.00
Adenosine receptor A1 [8]
  pKi: 8.84
Adenosine receptor A3 [5]
  pKi: < 5.00

## CCCn1c(=O)[nH]c2nc(-c3ccc(S(=O)(=O)N4CCN(c5ccc(Cl)cc5)CC4)cc3)[nH]c2c1=O
[9]
  solubility thermodynamic at 24 h, 200 µM: 3.2 µM (≈ 1.69 µg/mL)
